ChEMBL document CHEMBL1240433, “Design, synthesis, and antitubercular evaluation of novel series of 3-benzofuran-5-aryl-1-pyrazolyl-pyridylmethanone and 3-benzofuran-5-aryl-1-pyrazolylcarbonyl-4-oxo-naphthyridin analogs” (Eur J Med Chem, 2010)
In brackets after ≈: the same amount, converted by molar mass.

Experiments:
Vero = assay: Cytotoxicity against african green monkey Vero after 72 hrs by MTT assay; assay type: cell-based; conditions: Chlorocebus sabaeus
Outline: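 Mammalian Vero cells were used to determine IC50. The read-out was cellular reduction of MTT to a formazan product, measured with a non-radioactive cell proliferation kit.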

[1] = system: Mycobacterium tuberculosis; assay: Antitubercular activity against Mycobacterium tuberculosis ATCC 35801 infected in CD1 mouse lung at 25 mg/kg, iv after 6 weeks; assay type: functional
Outline: (§1)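 Female CD-1 mice, 6 weeks old, six per group, were infected intravenously via the caudal vein with 10^6 to 10^7 viable organisms. Dosing at 25 mg/kg intraperitoneally began 10 days after infection. Viable counts came from serial 10-fold dilutions on 7H10 agar after incubation at 37 °C in ambient air for up to 6 weeks, compared with vehicle-treated controls.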

[2] = system: Mycobacterium tuberculosis; assay: Antitubercular activity against Mycobacterium tuberculosis H37Rv after 6 weeks; assay type: functional
Outline: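 Lowenstein-Jensen slope assay. DMSO stocks of 250 and 10 µg/mL were each mixed 0.8 mL into 7.2 mL L.J. medium, then inspissated at 75-80 °C for 3 days. A loopful of culture was dispersed with glass beads in sterile water by vortexing for 2 min and streaked onto the slopes. DMSO-only and drug-free media served as controls. Bacterial counts were read after 6 weeks at 37 °C.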

[3] = system: Mycobacterium tuberculosis; assay: Antitubercular activity against Mycobacterium tuberculosis ATCC 35801 infected in CD1 mouse spleen at 25 mg/kg, iv after 6 weeks; assay type: functional; outline: as §1

| Structure (SMILES) | IC50 (Vero) [µM] | log10cfu [1] | MIC [2] [µg/mL] | log10cfu [3] |
| --- | --- | --- | --- | --- |
| CO[C@H]1/C=C/O[C@@]2(C)Oc3c(C)c(O)c4c(O)c(c(/C=N/N5CCN(C)CC5)c(O)c4c3C2=O)NC(=O)/C(C)=C\C=C\[C@H](C)[C@H](O)[C@@H](C)[C@@H](O)[C@@H](C)[C@H](OC(C)=O)[C@@H]1C [RIFAMPIN] | > 74.5 | 3.21 | 0.6 (≈ 0.729 µM) | 3.98 |
| CCn1cc(C(=O)N2N=C(c3cc4ccccc4o3)CC2c2ccc(O)cc2)c(=O)c2ccc(C)nc21 (stereo not given) | > 148 | 5.49 | 3.2 (≈ 6.5 µM) | 7.21 |
| CCn1cc(C(=O)N2N=C(c3cc4ccccc4o3)CC2/C=C/c2ccccc2)c(=O)c2ccc(C)nc21 (stereo not given) | > 169 | 4.61 | 5.5 (≈ 10.9 µM) | 6.32 |
| CCn1cc(C(=O)N2N=C(c3cc4ccccc4o3)CC2c2ccc(OC)cc2)c(=O)c2ccc(C)nc21 (stereo not given) | > 156 | 9.32 | 6.3 (≈ 12.4 µM) | 10.77 |
| CCn1cc(C(=O)N2N=C(c3cc4ccccc4o3)CC2c2ccccc2C(=O)O)c(=O)c2ccc(C)nc21 (stereo not given) | > 196 | 5.12 | 4.5 (≈ 8.64 µM) | 6.16 |
| O=C(O)c1ccccc1C1CC(c2cc3ccccc3o2)=NN1C(=O)c1ccncc1 (stereo not given) | > 171 | 6.24 | 2.2 (≈ 5.35 µM) | 5.42 |
| NNC(=O)c1ccncc1 [ISONIAZID] | > 130 | 4.62 | 0.32 (≈ 2.33 µM) | 5.45 |
| O=C(c1ccncc1)N1N=C(c2cc3ccccc3o2)CC1c1ccccc1[N+](=O)[O-] (stereo not given) | > 245 | 9.5 | 8.2 (≈ 19.9 µM) | 10.5 |
| CCn1cc(C(=O)N2N=C(c3cc4ccccc4o3)CC2c2ccc(N(C)C)cc2)c(=O)c2ccc(C)nc21 (stereo not given) | > 207 | 4.82 | 9.2 (≈ 17.7 µM) | 6.53 |
| O=C(c1ccncc1)N1N=C(c2cc3ccccc3o2)CC1c1ccc(O)cc1 (stereo not given) | > 200 | 7.46 | 4.5 (≈ 11.7 µM) | 8.2 |
| CCn1cc(C(=O)N2N=C(c3cc4ccccc4o3)CC2c2ccccc2Cl)c(=O)c2ccc(C)nc21 (stereo not given) | > 178 | 10.85 | 7.8 (≈ 15.3 µM) | 10.96 |
| O=C(c1ccncc1)N1N=C(c2cc3ccccc3o2)CC1c1ccccc1 (stereo not given) | > 210 | 9.4 | 8.5 (≈ 23.1 µM) | 10.6 |
| COc1ccc(C2CC(c3cc4ccccc4o3)=NN2C(=O)c2ccncc2)cc1 (stereo not given) | > 200 | 8.6 | 6.8 (≈ 17.1 µM) | 9.24 |
| CCn1cc(C(=O)N2N=C(c3cc4ccccc4o3)CC2c2ccccc2OC)c(=O)c2ccc(C)nc21 (stereo not given) | > 188 | 6.87 | 5.5 (≈ 10.9 µM) | 6.13 |
| CCn1cc(C(=O)N2N=C(c3cc4ccccc4o3)CC2c2ccccc2[N+](=O)[O-])c(=O)c2ccc(C)nc21 (stereo not given) | > 85.4 | 5.67 | 1.9 (≈ 3.64 µM) | 6.12 |
| CCn1cc(C(=O)N2N=C(c3cc4ccccc4o3)CC2c2ccco2)c(=O)c2ccc(C)nc21 (stereo not given) | > 186 | 9.66 | 7.5 (≈ 16.1 µM) | 10.52 |
| O=C(c1ccncc1)N1N=C(c2cc3ccccc3o2)CC1c1ccccc1Cl (stereo not given) | > 211 | 12.5 | 10.6 (≈ 26.4 µM) | 12.2 |
| O=C(c1ccncc1)N1N=C(c2cc3ccccc3o2)CC1c1ccccc1O (stereo not given) | > 195 | 7.2 | 3.7 (≈ 9.65 µM) | 9.45 |
| COc1ccccc1C1CC(c2cc3ccccc3o2)=NN1C(=O)c1ccncc1 (stereo not given) | > 202 | 9.65 | 6.5 (≈ 16.4 µM) | 10.6 |
| CCn1cc(C(=O)N2N=C(c3cc4ccccc4o3)CC2c2ccccc2)c(=O)c2ccc(C)nc21 (stereo not given) | > 210 | 12.23 | 9.8 (≈ 20.6 µM) | 12.98 |
| CCn1cc(C(=O)N2N=C(c3cc4ccccc4o3)CC2c2ccc(Cl)cc2)c(=O)c2ccc(C)nc21 (stereo not given) | > 160 | 11.52 | 8.3 (≈ 16.2 µM) | 12.12 |
| CCn1cc(C(=O)N2N=C(c3cc4ccccc4o3)CC2c2ccc(OC)cc2O)c(=O)c2ccc(C)nc21 (stereo not given) | > 154 | 8.42 | 4.2 (≈ 8.04 µM) | 9.28 |
| O=C(c1ccncc1)N1N=C(c2cc3ccccc3o2)CC1/C=C/c1ccccc1 (stereo not given) | > 212 | 10.8 | 8.6 (≈ 21.9 µM) | 11.6 |
| CCn1cc(C(=O)N2N=C(c3cc4ccccc4o3)CC2c2ccccc2O)c(=O)c2ccc(C)nc21 (stereo not given) | > 158 | 4.11 | 1.2 (≈ 2.44 µM) | 5.36 |
| CCn1cc(C(=O)N2N=C(c3cc4ccccc4o3)CC2c2cccc([N+](=O)[O-])c2)c(=O)c2ccc(C)nc21 (stereo not given) | > 164 | 2.65 | 2.3 (≈ 4.41 µM) | 3.25 |
| O=C(c1ccncc1)N1N=C(c2cc3ccccc3o2)CC1c1ccc(Cl)cc1 (stereo not given) | > 221 | 13.8 | 11.5 (≈ 28.6 µM) | 12.4 |
| O=C(c1ccncc1)N1N=C(c2cc3ccccc3o2)CC1c1cccc([N+](=O)[O-])c1 (stereo not given) | > 240 | 10.8 | 7.5 (≈ 18.2 µM) | 11.6 |
| O=C(c1ccncc1)N1N=C(c2cc3ccccc3o2)CC1c1ccco1 (stereo not given) | > 208 | 11.4 | 9.6 (≈ 26.9 µM) | 12.6 |
| COc1ccc(C2CC(c3cc4ccccc4o3)=NN2C(=O)c2ccncc2)c(O)c1 (stereo not given) | > 191 | 6.98 | 3.3 (≈ 7.98 µM) | 6.52 |
| CN(C)c1ccc(C2CC(c3cc4ccccc4o3)=NN2C(=O)c2ccncc2)cc1 (stereo not given) | > 211 | 14.4 | 9.2 (≈ 22.4 µM) | 15.8 |
